Assay results published in ChEMBL document CHEMBL1155935, “Epoxydons and a pyrone from the marine-derived fungus Nigrospora sp. PSU-F5” (2008).
Values after ≈ are worked out from the molar mass of the structure shown. Active and inactive are the calls of the source. The calls are words filed in the database; no cut-off is given here.

What was measured:
Staphylococcus aureus [1] = experiment: Antimicrobial activity against Staphylococcus aureus; type: functional
In short: (§1)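 Agar microdilution MIC. Compounds in DMSO, serially 2-fold diluted and mixed 1:100 into melted Mueller-Hinton agar, giving final concentrations of 0.03–128 µg/mL. Strains were S. aureus ATCC 25923 and MRSA SK1. Inocula were spotted onto the agar and incubated at 35 °C for 18 h. MIC was the lowest concentration preventing visible growth. Vancomycin was the positive control; DMSO agar was the growth control.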

Staphylococcus aureus [2] = experiment: Antimicrobial activity against methicillin-resistant Staphylococcus aureus; type: functional; in short: as §1

SMILES | Activity (Staphylococcus aureus [1]) | Activity (Staphylococcus aureus [2]) | MIC (Staphylococcus aureus [1]) [mg/L] | MIC (Staphylococcus aureus [2]) [mg/L]
CC1=CC(=O)CC(C)(C)[C@@]1(O)/C=C/C(C)=C\C(=O)O | inactive | inactive |  | 
CC1=CC(=O)CC(C)(C)[C@H]1/C=C/C(C)=C\C(=O)O | inactive | inactive |  | 
COc1cc(/C(C)=C/CO)oc(=O)c1 | inactive | inactive |  | 
CC1=CC(=O)CC(C)(C)[C@@]1(O)/C=C/C(C)=C\C(=O)O[C@H]1C(=O)C(CO)=C[C@@H](O)[C@@H]1O [NIGROSPOXYDON A] |  |  | 64 (≈ 152 µM) | > 128
O=C(O[C@H]1C(=O)C(CO)=C[C@@H](O)[C@@H]1O)c1cccc(O)c1 | inactive | inactive |  | 
COC(=O)C(Cc1ccccc1)OC(CC(C)C)C(=O)O[C@H]1C(=O)C(CO)=C[C@@H](O)[C@@H]1O (stereo partly specified) | inactive | inactive |  | 
C/C=C(\C)c1cc(OC)cc(=O)o1 | inactive | inactive |  | 
O=C1C(CO)=C[C@@H](O)[C@H]2O[C@@H]12 [EPOXYDON] |  |  | 128 (≈ 820 µM) | 128 (≈ 820 µM)
